The values that follow come from ChEMBL document CHEMBL4616594, “Virtual screening identification and chemical optimization of substituted 2-arylbenzimidazoles as new non-zinc-binding MMP-2 inhibitors” (Bioorg Med Chem, 2020).

The structures appear in SMILES notation.

One assay concerns the target Collagenase 3 (Homo sapiens, UniProt P45452). The assay can be described thus: Inhibition of recombinant human MMP13 catalytic domain (Tyr104 to Asn274 residues) expressed in Escherichia coli cells using Mca-Pro-Leu-Gly-Leu-Dpa-Ala-Arg-NH2/TQ3-GABA-Pro-Cha-Abu-Smc-His-Ala-Dab(6'-TAMRA)-Ala-Lys-NH2 as fluorogenic substrate preincubated for 15 mins followed by substrate addition measured after 2 to 4 hrs by fluorometric assay.

Assay [1] concerns the target 72 kDa type IV collagenase (Homo sapiens, UniProt P08253). The assay is described as follows: Inhibition of recombinant human MMP2 catalytic domain (Tyr110 to Asp452 residues) expressed in yeast cells using Mca-Pro-Leu-Gly-Leu-Dpa-Ala-Arg-NH2/TQ3-GABA-Pro-Cha-Abu-Smc-His-Ala-Dab(6'-TAMRA)-Ala-Lys-NH2 as fluorogenic substrate preincubated for 15 mins followed by substrate addition measured after 2 to 4 hrs by fluorometric analysis. The assay is classed as biochemical. In short, it runs like this: (§1)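 Commercial catalytic domain in Tris·HCl 50 mM pH 7.5, NaCl 150 mM, CaCl₂ 1 mM, ZnCl₂ 1 µM, 0.05% Brij-35, 1% DMSO. Inhibitor was tested at six concentrations (1 nM–100 µM), diluted from 10 mM DMSO stocks, and pre-incubated with enzyme for 15 min at room temperature. OmniMMP substrate (2.5 µM final) or OmniMMP RED substrate (1 µM final) was then added and incubated 2–4 h at 37°C. Fluorescence read at ex 340/em 405 or ex 545/em 572. Percent inhibition calculated versus no-inhibitor wells. Run in triplicate; IC50 given as mean ± SEM of ≥2 independent experiments.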

For a further assay, the target named is Neutrophil collagenase (Homo sapiens, UniProt P22894). The assay can be described thus: Inhibition of recombinant human MMP8 catalytic domain (Phe99 to Gln269 residues) expressed in Escherichia coli cells using Mca-Pro-Leu-Gly-Leu-Dpa-Ala-Arg-NH2/TQ3-GABA-Pro-Cha-Abu-Smc-His-Ala-Dab(6'-TAMRA)-Ala-Lys-NH2 as fluorogenic substrate preincubated for 15 mins followed by substrate addition measured after 2 to 4 hrs by fluorometric assay. In a few lines: as §1
Sequence of Neutrophil collagenase (P22894 whole entry, the tested form may be a part): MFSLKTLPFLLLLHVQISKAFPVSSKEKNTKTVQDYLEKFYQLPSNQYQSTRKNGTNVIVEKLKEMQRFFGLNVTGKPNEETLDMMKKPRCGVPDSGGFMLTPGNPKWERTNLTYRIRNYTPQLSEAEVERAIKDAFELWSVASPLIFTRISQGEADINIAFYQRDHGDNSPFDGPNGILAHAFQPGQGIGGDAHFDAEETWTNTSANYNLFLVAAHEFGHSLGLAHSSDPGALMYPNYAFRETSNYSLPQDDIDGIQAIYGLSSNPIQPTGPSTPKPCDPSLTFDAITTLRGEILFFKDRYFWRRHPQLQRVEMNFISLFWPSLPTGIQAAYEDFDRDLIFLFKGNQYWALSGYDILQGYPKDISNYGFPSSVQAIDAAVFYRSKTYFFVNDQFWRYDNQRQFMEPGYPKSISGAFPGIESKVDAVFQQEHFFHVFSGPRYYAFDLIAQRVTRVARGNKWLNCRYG

In assay [2] the target is Matrix metalloproteinase-9 (Homo sapiens, UniProt P14780). The assay can be described thus: Inhibition of recombinant human MMP9 catalytic domain (Phe107 to Pro449 residues) expressed in Escherichia coli cells using Mca-Pro-Leu-Gly-Leu-Dpa-Ala-Arg-NH2/TQ3-GABA-Pro-Cha-Abu-Smc-His-Ala-Dab(6'-TAMRA)-Ala-Lys-NH2 as fluorogenic substrate preincubated for 15 mins followed by substrate addition measured after 2 to 4 hrs by fluorometric assay. In a few lines: as §1
Sequence of Matrix metalloproteinase-9 (P14780 whole entry, the tested form may be a part): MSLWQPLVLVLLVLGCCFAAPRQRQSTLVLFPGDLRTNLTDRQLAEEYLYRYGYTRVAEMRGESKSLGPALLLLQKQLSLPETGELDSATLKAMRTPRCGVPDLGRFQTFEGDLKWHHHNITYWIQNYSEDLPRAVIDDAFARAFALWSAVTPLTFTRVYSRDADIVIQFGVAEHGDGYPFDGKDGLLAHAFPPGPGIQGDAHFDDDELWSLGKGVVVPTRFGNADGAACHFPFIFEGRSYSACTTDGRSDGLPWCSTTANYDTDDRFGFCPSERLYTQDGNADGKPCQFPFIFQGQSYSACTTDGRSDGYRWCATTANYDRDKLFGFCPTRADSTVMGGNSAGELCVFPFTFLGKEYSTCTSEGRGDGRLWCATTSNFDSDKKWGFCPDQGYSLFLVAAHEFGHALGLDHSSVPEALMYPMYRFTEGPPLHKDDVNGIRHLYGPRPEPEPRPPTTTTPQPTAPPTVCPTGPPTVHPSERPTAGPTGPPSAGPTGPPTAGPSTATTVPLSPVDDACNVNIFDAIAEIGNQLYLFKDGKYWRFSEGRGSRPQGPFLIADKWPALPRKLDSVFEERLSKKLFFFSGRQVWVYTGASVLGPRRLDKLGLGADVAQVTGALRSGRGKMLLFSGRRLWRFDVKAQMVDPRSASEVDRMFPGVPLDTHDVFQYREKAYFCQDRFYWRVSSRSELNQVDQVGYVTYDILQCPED

What is called IC50 is the concentration at which inhibition is half-maximal.

Sequence of 72 kDa type IV collagenase (P08253 whole entry, the tested form may be a part): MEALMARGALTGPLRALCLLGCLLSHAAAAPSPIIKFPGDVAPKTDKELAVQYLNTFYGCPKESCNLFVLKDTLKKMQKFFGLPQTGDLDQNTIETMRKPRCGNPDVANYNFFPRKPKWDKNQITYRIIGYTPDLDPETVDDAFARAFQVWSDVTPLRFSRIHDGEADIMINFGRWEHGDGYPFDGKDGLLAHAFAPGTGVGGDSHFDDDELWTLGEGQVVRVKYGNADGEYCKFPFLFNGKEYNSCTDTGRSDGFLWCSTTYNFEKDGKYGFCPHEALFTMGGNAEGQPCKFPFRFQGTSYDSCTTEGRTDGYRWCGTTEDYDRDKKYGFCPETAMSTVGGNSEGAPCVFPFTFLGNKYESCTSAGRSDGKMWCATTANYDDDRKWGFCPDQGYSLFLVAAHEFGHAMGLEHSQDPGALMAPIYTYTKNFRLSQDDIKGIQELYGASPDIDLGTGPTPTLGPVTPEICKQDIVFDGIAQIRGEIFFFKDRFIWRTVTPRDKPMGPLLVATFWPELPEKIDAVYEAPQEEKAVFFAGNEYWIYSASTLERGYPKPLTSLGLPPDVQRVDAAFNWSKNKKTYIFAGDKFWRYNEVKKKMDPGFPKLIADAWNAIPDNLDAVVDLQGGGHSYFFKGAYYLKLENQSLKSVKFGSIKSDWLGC

With `O=C(Nc1nc2ccc(Cl)cc2s1)c1ccc([N+](=O)[O-])cc1`, the IC50 is 20 µM on Collagenase 3, greater than 100 µM in assay [1], greater than 100 µM at Neutrophil collagenase and greater than 100 µM in assay [2].
In the case of `Cc1ccc2oc(-c3ccc(NC(=O)c4ccc([N+](=O)[O-])cc4)cc3)nc2c1`, the IC50 at Collagenase 3 turned out to be 11 µM; in assay [1], 15.9 µM; on Neutrophil collagenase, 14.7 µM; in assay [2], 20 µM.
On the same counts, the results for `O=C(Nc1nc2ccccc2s1)c1ccc([N+](=O)[O-])cc1` are greater than 100 µM, greater than 100 µM, greater than 100 µM and greater than 100 µM.
For `Cc1ccc2oc(-c3ccc([N+](=O)[O-])cc3)nc2c1`, in that order: 8.8 µM, 9.7 µM, 16.4 µM and 14.9 µM.
